Measurements taken from ChEMBL document CHEMBL1165962, “Rearranged diterpenoids from the biotransformation of ent-trachyloban-18-oic acid by Rhizopus arrhizus” (J Nat Prod, 2010).
The source made the active and inactive calls. The rule behind the calls is not given here.

Assays:
Bcl-2-like protein 1 = Bcl-2-like protein 1 (Homo sapiens, UniProt Q07817); experiment: Displacement of fluorescently-tagged BH3 peptide from Bcl-XL by fluorimetric assay
Summary of the method: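 Fluorescence-polarization competition assay in which test compound displaces a fluorescent-tagged Bak BH3-domain peptide from Bcl-xL. Unlabeled Bak(BH3) peptide served as the positive control. Output was percent inhibition of labeled-peptide binding, or IC50 as the concentration giving 50% inhibition.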

KB [1] = experiment: Cytotoxicity against human KB cells; assay type: functional, cell-based
Summary of the method: (§1)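 Growth inhibition measured by a previously published method in KB (oral epidermoid carcinoma) and HCT-116 (human colon carcinoma) cells. Taxotere served as the reference compound. IC50 was reported.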

HCT-116 [2] = experiment: Cytotoxicity against human HCT116 cells; assay type: functional, cell-based; summary of the method: as §1
KB [3] = experiment: Cytotoxicity against human KB cells at 10 ug/mL; assay type: functional, cell-based
Summary of the method: (§2)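 Single-concentration screen at 10 µg/mL in KB (oral epidermoid carcinoma) and HCT-116 (human colon carcinoma) cells, run by a previously published cytotoxicity method. Taxotere served as the reference.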

HCT-116 [4] = experiment: Cytotoxicity against human HCT116 cells at 10 ug/mL; assay type: functional, cell-based; summary of the method: as §2

Bcl-2-like protein 1, sequence (Q07817 whole entry): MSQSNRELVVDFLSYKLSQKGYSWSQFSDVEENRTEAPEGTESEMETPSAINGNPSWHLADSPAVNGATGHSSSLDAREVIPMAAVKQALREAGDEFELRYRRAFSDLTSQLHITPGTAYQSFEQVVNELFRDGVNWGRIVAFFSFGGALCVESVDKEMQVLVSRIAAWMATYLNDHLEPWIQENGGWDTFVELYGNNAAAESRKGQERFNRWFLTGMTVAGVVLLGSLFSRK

| IC50 (Bcl-2-like protein 1) | IC50 (Bcl-2-like protein 1; read-out: IC50) | SMILES | IC50 (KB [1]) | IC50 (HCT-116 [2]) | inhibition (KB [3]) | inhibition (HCT-116 [4]) |
| --- | --- | --- | --- | --- | --- | --- |
| Not Active |  | CC1=C[C@]23CC[C@@H]4[C@](C)([C@H](O)CC[C@@]4(C)C(=O)O)[C@H]2[C@H]2[C@H](C3)[C@@H]12 | > 31.6 µM | > 31.6 µM | inactive | inactive |
| Not Active |  | C[C@]12C[C@]34CC[C@@H]5[C@](C)([C@H](O)CC[C@@]5(C)C(=O)O)[C@@H]3C[C@H]1[C@H]2C4 | > 31.4 µM | > 31.4 µM | inactive | inactive |
|  | 380 µM | C[C@]12CCC[C@@](C)(C(=O)O)[C@@H]1CC[C@]13C[C@@H](C=C[C@@H]12)[C@@](C)(O)C3 | > 31.4 µM | > 31.4 µM | inactive | inactive |
|  | 220 µM | C[C@]12CCC[C@@](C)(C(=O)O)[C@@H]1CC[C@]13C[C@@H]4[C@H](C[C@H]12)[C@]4(CO)C3 | > 31.4 µM | > 31.4 µM | inactive | inactive |
| Not Active |  | C[C@]12[C@H](O)CC[C@@](C)(C(=O)O)[C@@H]1CC[C@]13C[C@@H](C=C[C@@H]12)[C@@](C)(O)C3 | > 29.9 µM | > 29.9 µM | inactive | inactive |
|  | 400 µM | C[C@]12CCC[C@@](C)(C(=O)O)[C@@H]1CC[C@]13C[C@@H]4[C@H](C[C@H]12)[C@]4(C)C3 |  |  |  |  |
| Not Active |  | CO[C@@]1(C)C[C@]23CC[C@@H]4[C@](C)([C@H](O)CC[C@@]4(C)C(=O)O)[C@H]2C=C[C@@H]1C3 | > 28.7 µM | > 28.7 µM | inactive | inactive |
|  |  | CC(=O)O[C@@]12CO[C@@H]1C[C@H](O)[C@@]1(C)C(=O)[C@H](O)C3=C(C)[C@@H](OC(=O)[C@H](O)[C@@H](NC(=O)OC(C)(C)C)c4ccccc4)C[C@@](O)([C@@H](OC(=O)c4ccccc4)[C@H]21)C3(C)C [DOCETAXEL] | 0.00015 µM | 0.0012 µM |  |  |
